Measurements gathered from unrelated publications.
Compare with care: the assays were run in different laboratories.
gag-pol reverse transcriptase: Gag-Pol polyprotein, reverse transcriptase (gag-pol, Human immunodeficiency virus 1, UniProt P03366)
PRMT6: Protein arginine N-methyltransferase 6 (PRMT6, Homo sapiens, UniProt Q96LA8)
gyrA: DNA gyrase subunit A (gyrA, Escherichia coli K-12, UniProt P0AES4)
PDE2A: cGMP-dependent 3',5'-cyclic phosphodiesterase (PDE2A, Homo sapiens, UniProt O00408)

SMILES | target | test | setting | IC50 [nM]
CCn1ncc2c1-c1cnc(N)c(c1)O[C@H](C)c1cc(F)ccc1-c1nn(C)nc1C2 | STE20-like serine/threonine-protein kinase (SLK, Homo sapiens, UniProt Q9H2G2) | enzyme activity, inhibitor, radiometric | – | 336
N#Cc1ccc(Nc2nc(N)cc(Oc3ccc(-c4ccc(C#N)cc4)c(Cl)c3)n2)cc1 | gag-pol reverse transcriptase | enzyme activity, inhibitor | – | 40
C=CC(=O)Nc1cc(Nc2nccc(Nc3cc(Cl)c(F)cc3C(C)(C)O)n2)c(OC)cc1N1CC[C@@H](N(C)C)C1 | Receptor tyrosine-protein kinase erbB-2 (ERBB2, Homo sapiens, UniProt P04626) | enzyme activity, inhibitor | with preincubation | 392
CC1(C)C(/C=C/C=C2/N(CCCc3ccccc3)c3ccc(Cl)cc3C2(C)C)=[N+](CCCc2ccccc2)c2ccc(Cl)cc21 | PRMT6 | enzyme activity, inhibitor, radiometric | – | 1660
C/C(=C\c1ccc(C#N)cc1)C(=O)Nc1ccc(C(=O)N[C@@H](CC(N)=O)C(=O)Nc2ccc(C(=O)Nc3ccc(C(=O)Nc4ccc(C(=O)O)cc4)c(O)c3OC(C)C)cc2)cc1 | gyrA | enzyme activity, inhibitor | – | 200
O=C1NC(=O)/C(=C/c2ccc(OCCNc3nc4c(cnn4C4CCCC4)c(=O)[nH]3)c(F)c2)S1 | PDE2A | enzyme activity, inhibitor | – | 58
Cc1cc(C)cc(S(=O)(=O)c2c(C(=O)NCCNS(=O)(=O)c3cccs3)[nH]c3ccc(Cl)cc23)c1 | gag-pol reverse transcriptase | enzyme activity, inhibitor, ELISA | – | 140
Cc1nccc2c1c(=O)n(C)c1cc(OC[C@@H](N)CC(C)C)c(C#N)cc21 | Alpha-2A adrenergic receptor (ADRA2A, Homo sapiens, UniProt P08913) | cell-free assay | – | > 30000
Cc1cc(C)cc(S(=O)(=O)c2c(C(=O)NCCCCCNS(=O)(=O)c3ccccc3)[nH]c3ccc(Cl)cc23)c1 | gag-pol reverse transcriptase | enzyme activity, inhibitor, ELISA | – | 120
O=C1N=C(Nc2ccccc2)S/C1=C\c1ccccc1OCc1cn(Cc2ccc(Cl)cc2)nn1 | Aldo-keto reductase family 1 member A1 (AKR1A1, Homo sapiens, UniProt P14550) | enzyme activity, inhibitor, absorbance | pH 6.2 | 54000
Cc1cc(C)cc(S(=O)(=O)c2c(C(=O)NCCCCNS(=O)(=O)c3ccc(Br)cc3)[nH]c3ccc(Cl)cc23)c1 | gag-pol reverse transcriptase | enzyme activity, inhibitor, ELISA | – | 150
N#Cc1ccc(Nc2nc(N)cc(Oc3ccc(-c4ccc(C#N)cc4)c(F)c3F)n2)cc1 | gag-pol reverse transcriptase | enzyme activity, inhibitor | – | 30
CC(C)Oc1c(NC(=O)c2ccc(NC(=O)[C@H](CC(N)=O)NC(=O)c3ccc(NC(=O)c4ccc5c(c4)COC5=O)cc3)cc2)ccc(C(=O)Nc2ccc(C(=O)O)cc2)c1O | gyrA | enzyme activity, inhibitor | – | 1400
CCCCN1/C(=C/C=C/c2sc3ccc(Br)cc3[n+]2CCCC)Sc2ccc(Br)cc21 | PRMT6 | enzyme activity, inhibitor, radiometric | – | 3150
NC(=O)c1ccc[n+]([C@@H]2O[C@H](COP(=O)([O-])OP(=O)(O)OC[C@H]3O[C@@H](n4cnc5c(N)ncnc54)[C@H](O)[C@@H]3O)[C@@H](O)[C@H]2O)c1 | Protein mono-ADP-ribosyltransferase PARP12 (PARP12, Homo sapiens, UniProt Q9H0J9) | enzyme activity, inhibitor | – | 73000
CC(C)Oc1c(NC(=O)c2ccc(NC(=O)[C@H](CC(N)=O)NC(=O)c3ccc(NC(=O)c4ccccc4)cc3)cc2)ccc(C(=O)Nc2ccc(C(=O)O)cc2)c1O | gyrA | enzyme activity, inhibitor | – | 4000
COc1ccc2c(Oc3ccc4c(C(=O)Nc5ccccc5N)cccc4c3)ccnc2c1 | cAMP-dependent protein kinase catalytic subunit alpha (PRKACA, Homo sapiens, UniProt P17612) | enzyme activity, inhibitor | – | > 500
CC(C)Oc1c(-n2cc(-c3ccc(NC(=O)C(CC(N)=O)NC(=O)c4ccc(NC(=O)c5ccc(C#N)cc5)cc4)cc3)nn2)ccc(C(=O)Nc2ccc(C(=O)O)cc2)c1O (stereo not drawn) | gyrA | enzyme activity, inhibitor | – | 1500

SMILES | target | test | setting | IC50 [nM]
Cc1cc(C)cc(S(=O)(=O)c2c(C(=O)NCCCNS(=O)(=O)c3ccc(Br)cc3)[nH]c3ccc(Cl)cc23)c1 | gag-pol reverse transcriptase | enzyme activity, inhibitor, ELISA | – | 160
N#Cc1ccc(Nc2nc(N)cc(Oc3ccc(-c4ccc(C#N)cc4)c(C#N)c3)n2)cc1 | gag-pol reverse transcriptase | enzyme activity, inhibitor | – | 90
Cc1cc(C)cc(S(=O)(=O)c2c(C(=O)NCCCNS(=O)(=O)c3cccs3)[nH]c3ccc(Cl)cc23)c1 | gag-pol reverse transcriptase | enzyme activity, inhibitor, ELISA | – | 190
COc1cc(C[C@H]2C(=O)OC[C@@H]2Cc2ccc(OC)c(OC)c2)ccc1O | PDE2A | enzyme activity, inhibitor | – | > 20000
Cc1cc(C)cc(S(=O)(=O)c2c(C(=O)NCCCCNS(=O)(=O)c3ccc(Cl)cc3)[nH]c3ccc(Cl)cc23)c1 | gag-pol reverse transcriptase | enzyme activity, inhibitor, ELISA | – | 94
O=C(Nc1cccc2[nH]ccc12)c1ccccc1 | Alpha-synuclein, monomer (SNCA, Homo sapiens, UniProt P37840) | amyloid aggregation, inhibitor, fluorescence | – | ~12900
CC(C)Oc1c(N)ccc(C(=O)Nc2ccc(C(=O)N[C@@H](CC(N)=O)C(=O)Nc3ccc(C(=O)Nc4ccc(C(=O)Nc5ccc(C(=O)O)cc5)c(O)c4OC(C)C)cc3)cc2)c1O | gyrA | enzyme activity, inhibitor | – | 50000
N#Cc1ccc(Nc2nc(N)cc(Oc3ccc(-c4cccc(F)c4)cc3)n2)cc1 | gag-pol reverse transcriptase | enzyme activity, inhibitor | – | 330
CC(C)Oc1c(NC(=O)c2ccc(NC(=O)[C@H](CC(N)=O)NC(=O)c3ccc(NC(=O)Cc4ccc(C#N)cc4)cc3)cc2)ccc(C(=O)Nc2ccc(C(=O)O)cc2)c1O | gyrA | enzyme activity, inhibitor | – | 16300
N#Cc1ccc(Nc2nc(N)cc(Oc3ccc(-c4ccc(C#N)cc4)cc3F)n2)cc1 | gag-pol reverse transcriptase | enzyme activity, inhibitor | – | 30
CC(=O)N[C@@H]1[C@@H](O)[C@H](O)[C@@H](CO)S[C@@H]1OP(=O)(O)OP(=O)(O)OC[C@H]1O[C@@H](n2ccc(=O)[nH]c2=O)[C@H](O)[C@@H]1O | UDP-N-acetylglucosamine--peptide N-acetylglucosaminyltransferase 110 kDa subunit (OGT, Homo sapiens, UniProt O15294) | enzyme activity, inhibitor | – | 78800
Cc1cc(C)cc(S(=O)(=O)c2c(C(=O)NCCCCCNS(=O)(=O)c3ccc(Cl)cc3)[nH]c3ccc(Cl)cc23)c1 | gag-pol reverse transcriptase | enzyme activity, inhibitor, ELISA | – | 120
N#Cc1ccc(Nc2nc(N)cc(Oc3ccc(-c4ccc(F)cc4)cc3)n2)cc1 | gag-pol reverse transcriptase | enzyme activity, inhibitor | – | 200
Cc1cc(C)cc(S(=O)(=O)c2c(C(=O)NCCCNS(=O)(=O)c3ccc([N+](=O)[O-])cc3)[nH]c3ccc(Cl)cc23)c1 | gag-pol reverse transcriptase | enzyme activity, inhibitor, ELISA | – | 120
CC(C)Oc1c(NC(=O)c2ccc(NC(=O)[C@H](CC(N)=O)NC(=O)c3ccc(NC(=O)c4ccc(C#N)cc4)cc3)cc2)ccc(C(=O)Nc2ccncc2)c1O | gyrA | enzyme activity, inhibitor | – | 900
COc1ccc(C2=NN(C3CCCCCC3)C(=O)[C@@H]3CC=CC[C@H]23)cc1-c1ccc(C(N)=O)cc1 (relative stereo) | PDE2A | enzyme activity, inhibitor | – | 3980
CC(C)Oc1c(NC(=O)c2ccc(NC(=O)[C@H](CC(N)=O)NC(=O)c3ccc(NC(=O)C(C)Sc4ccc(C#N)cc4)cc3)cc2)ccc(C(=O)Nc2ccc(C(=O)O)cc2)c1O (stereo partly drawn) | gyrA | enzyme activity, inhibitor | – | 800
N#Cc1ccc(Nc2nc(N)cc(Oc3c(F)cc(-c4ccccc4)cc3F)n2)cc1 | gag-pol reverse transcriptase | enzyme activity, inhibitor | – | 70
